The target of data set [1] is apoE3 (Homo sapiens, UniProt P02649, A303C). The data set can be described thus: Fluorescence of TMR-labeled apoE3. The data set is classed as binding. Summed up:
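ApoE3 A285C was labelled with TMR maleimide (dye:protein 1:1; native Cys112 possibly also labelled). It was preincubated 1 h at room temperature, then titrated stepwise with test compound while fluorescence was monitored to derive an apparent Kd. Buffer: 20 mM HEPES pH 7.4, 150 mM NaCl, 1 mM DTT, 1 mM EDTA, 25 °C.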

The target of data set [2] is T1, apoE3 (Homo sapiens, UniProt P02649). The data set can be described thus: SYPRO Orange displacement titration, apoE3. The note with it: Apparent dissociation constant Kd, Using SYPRO Orange, PBS pH 7.4, 25 °C. The class given is binding. The method in brief: (§1)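 Adding apoE to SYPRO Orange increases its fluorescence and shifts the emission maximum to 575 nm. After a 1 h room-temperature protein preincubation, test compound was titrated stepwise and the decrease in SYPRO Orange fluorescence was fitted for an apparent Kd. Buffer: 10 mM phosphate pH 7.4, 150 mM NaCl, 1 mM DTT, 1 mM EDTA, 25 °C.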
T1 sequence (P02649 19-317): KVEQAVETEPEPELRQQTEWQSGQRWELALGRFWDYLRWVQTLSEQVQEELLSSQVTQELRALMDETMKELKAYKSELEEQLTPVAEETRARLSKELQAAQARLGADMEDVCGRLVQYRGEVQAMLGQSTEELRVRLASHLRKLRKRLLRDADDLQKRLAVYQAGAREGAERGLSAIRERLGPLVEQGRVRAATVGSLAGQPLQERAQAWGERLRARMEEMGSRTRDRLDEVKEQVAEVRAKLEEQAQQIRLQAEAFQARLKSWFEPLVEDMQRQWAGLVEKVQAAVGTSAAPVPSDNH

Data set [3] concerns the target T2, apoE4 (Homo sapiens, UniProt P02649, C130R). Put plainly: SYPRO Orange displacement titration, apoE4. The data set is classed as binding. The note with it: Apparent dissociation constant Kd, Using SYPRO Orange, PBS pH 7.4, 25 °C. Summed up: as §1
Data set [4] deals with T1, apoE3. The data set can be described thus: Quenching of ANS fluorescence, apoE3. The class given is binding. The note with it: Apparent dissociation constant Kd, Using ANS, PBS pH 7.4, 25 °C. Summed up:
(§2)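 Unlabelled apoE raises ANS fluorescence. Test compound was titrated stepwise into the apoE–ANS mixture after a 1 h room-temperature protein preincubation, and quenching of ANS fluorescence gave an apparent Kd. Buffer: 10 mM phosphate pH 7.4, 150 mM NaCl, 1 mM DTT, 1 mM EDTA, 25 °C.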

The target of data set [5] is T2, apoE4. Put plainly: Quenching of ANS fluorescence, apoE4. The class given is binding. Summed up: as §2
Data set [6] deals with apoE4 (Homo sapiens, UniProt P02649, C130R/S157C). The data set is classed as binding. Summed up:
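Alexa488-maleimide labelled the apoE4 S139C mutant after 20 mM DTT reduction (1–2 h, 37 °C), with a 10-fold molar dye excess overnight at 4 °C (>90% labelling). Labelled protein was preincubated 1 h at room temperature, then titrated stepwise with test compound to follow fluorescence decrease. Unlabelled apoE3 was then added. Buffer: 10 mM phosphate pH 7.4, 150 mM NaCl, 1 mM DTT, 1 mM EDTA, 25 °C.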

The target in data set [7] is T2, apoE4. Put plainly: Analytical ultracentrifugation sedimentation velocity. The note with it: 10 μM apoE4, 10 or 20 μM EZ-482, PBS. The method in brief: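 Recombinant apoE4 was expressed in E. coli BL21(DE3) as a His-tagged thioredoxin fusion, cleaved with PreScission protease (leaving N-terminal Gly-Pro), and dialysed into PBS. For sedimentation velocity, 10 μM apoE4 was run with 0, 10 or 20 μM test compound in PBS in a double-sector centerpiece (1.2 cm path), with absorbance at 290 nm recorded in continuous mode.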

In data set [8] the target is T1, apoE3. The data set can be described thus: Differential hydrogen-deuterium exchange MS, apoE3. The class given is binding. The method in brief: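 ApoE3 stock (10 μM in PBS, 2 mM DTT) was incubated 2 h at 25 °C with test compound […]; controls had 2% DMSO. Exchange ran in D₂O PBS (pD 7.4, 25 °C, 30 s–30 min), with 1 μM apoE and 25 μM compound. Quench used fungal XIII/urea/formic acid on ice, then pepsin digestion, C18 LC and ESI-QTOF MS. Duplicates; 48 h back-exchange correction.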

Data set [9] has as its target T2, apoE4. The data set can be described thus: Differential hydrogen-deuterium exchange MS, apoE4. The data set is classed as binding. Particulars: 1 μM WT apoE4, 25 μM EZ-482, 25 °C.
Another data set is described as follows: Solubility in DMSO. The data set is classed as physicochemical.

The values below come from article PMC4976638 (Biochemistry, 2016).

T2 sequence (P02649 19-317 C130R): as the sequence (P02649 19-317) above, with C112R counted along it
Sequence of apoE4 (Homo sapiens, UniProt P02649, C130R/S157C) (P02649 19-317 C130R/S157C): as the sequence (P02649 19-317) above, with C112R, S139C counted along it
Sequence of apoE3 (Homo sapiens, UniProt P02649, A303C) (P02649 19-317 A303C): as the sequence (P02649 19-317) above, with A285C counted along it

In the case of `Cn1nc(CC(=O)Nc2cc(S(=O)(=O)Nc3cccc(Cl)c3)ccc2O)c2ccccc2c1=O` [EZ-482, N-{5-[(3-chlorophenyl)sulfamoyl]-2-hydroxyphenyl}-2-(3-methyl-4-oxo-3,4-dihydrophthalazin-1-yl)acetamide], the Kd at apoE3 [1] came to 7 ± 0.35 µM; at apoE3 [2], 7.3 ± 0.53 µM; at apoE4 [3], 7.6 ± 0.4 µM; on apoE3 [4] it was 5.6 ± 0.7 µM; at apoE4 [5] it was 7.5 ± 1 µM; at apoE4 [6], 7.5 µM. Moreover, the “Effect on distribution of apoE oligomers” value at apoE4 [7] is “essentially unaffected”. For the same compound, at apoE3 [8] (1 μM WT apoE3, 25 μM EZ-482, 25 °C), the “N-terminal allosteric effect by HDX, apoE3” value was “apoE3 N-terminal remained unaffected”. Besides, the “Binding site by HDX protection, apoE3” value at apoE3 [8] (1 μM WT apoE3, 25 μM EZ-482 or 1X SYPRO Orange, 25 °C) is “Large protection was observed only in the C-terminal domain (229–235/234–243 and 258–265)”. Besides, the “Binding site by HDX protection, apoE4” value on apoE4 [9] was “Large protection was observed only in the C-terminal domain (229–235/234–243 and 258–265)”. Further, the “Solubility in DMSO” value in “Solubility in DMSO” is recorded as “reasonably soluble in DMSO”.
